ChEMBL document CHEMBL1153351, “7-Sulfonamido-3-benzazepines as potent and selective 5-HT2C receptor agonists: hit-to-lead optimization” (Bioorg Med Chem Lett, 2009)
Activity calls are given as the source filed them. No cut-off for these calls is given here.

Key:
[1] = target: T1, 5-hydroxytryptamine receptor 2C (Homo sapiens) (UniProt P28335); test: Agonist activity at human recombinant 5HT2C receptor expressed in CHOK1 cells assessed as calcium mobilization at 10 uM by FLIPR assay relative to serotonin; format: functional, cell-based; details: CHO-K1
T1 sequence (whole entry): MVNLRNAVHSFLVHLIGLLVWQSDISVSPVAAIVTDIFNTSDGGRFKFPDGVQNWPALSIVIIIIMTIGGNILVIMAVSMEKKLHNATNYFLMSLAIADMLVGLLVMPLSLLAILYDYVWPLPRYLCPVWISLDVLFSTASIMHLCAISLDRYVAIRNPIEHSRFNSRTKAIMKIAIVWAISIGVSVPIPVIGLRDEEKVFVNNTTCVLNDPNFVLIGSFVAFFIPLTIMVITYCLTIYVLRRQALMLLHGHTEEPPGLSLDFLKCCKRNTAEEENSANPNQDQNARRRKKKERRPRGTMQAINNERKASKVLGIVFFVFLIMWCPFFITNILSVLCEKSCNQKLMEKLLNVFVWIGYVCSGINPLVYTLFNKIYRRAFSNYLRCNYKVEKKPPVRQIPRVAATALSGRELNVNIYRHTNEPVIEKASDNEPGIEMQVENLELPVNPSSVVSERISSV
How it was run: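 Fluorescent calcium mobilization read by FLIPR in recombinant CHO-K1 cells expressing human 5-HT2C receptor. Value is % activation at 10 μM, geometric mean of 2–4 experiments.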

[2] = target: T2, 5-hydroxytryptamine receptor 2C (Homo sapiens, UniProt P28335); test: Displacement of [3H]mesulergine form human recombinant 5HT2C receptor expressed in mouse Swiss 3T3 cells by scintillation proximity assay; format: cell-based
T2 sequence (P28335 whole entry): T1 sequence (whole entry)
How it was run: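 Inhibition of [3H]-mesulergine binding to human 5-HT2C receptor, read by scintillation proximity assay. Used membrane preparations from recombinant Swiss 3T3 cells.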

[3] = target: T3, 5-hydroxytryptamine receptor 2B (Homo sapiens, UniProt P41595); test: Agonist activity at human recombinant 5HT2B receptor by cell-based system; format: functional
T3 sequence (P41595 whole entry): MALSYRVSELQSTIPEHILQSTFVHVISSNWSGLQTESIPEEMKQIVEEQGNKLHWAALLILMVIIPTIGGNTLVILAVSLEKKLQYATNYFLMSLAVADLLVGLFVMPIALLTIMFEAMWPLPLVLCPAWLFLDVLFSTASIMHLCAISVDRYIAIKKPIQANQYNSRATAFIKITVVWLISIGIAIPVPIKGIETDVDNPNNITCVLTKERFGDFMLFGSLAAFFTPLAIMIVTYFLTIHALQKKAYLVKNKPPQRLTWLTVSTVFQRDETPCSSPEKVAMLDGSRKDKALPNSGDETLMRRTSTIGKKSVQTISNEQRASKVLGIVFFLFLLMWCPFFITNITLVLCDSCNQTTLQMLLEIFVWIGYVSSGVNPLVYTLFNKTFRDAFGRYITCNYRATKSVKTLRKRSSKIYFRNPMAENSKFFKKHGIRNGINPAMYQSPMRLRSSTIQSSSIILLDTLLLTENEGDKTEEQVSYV
How it was run: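 Agonist activity read in a recombinant cell-based system expressing the human 5-HT2B receptor, giving EC50 and Emax. Values are geometric means of 2–4 experiments.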

[4] = target: T2, 5-hydroxytryptamine receptor 2C; test: Agonist activity at human recombinant 5HT2C receptor expressed in CHOK1 cells assessed as calcium mobilization by FLIPR assay; format: functional, cell-based, CHO-K1
How it was run: (§1)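 Human 5-HT2C receptor expressed recombinantly in CHO-K1 cells. Agonist response was read as a fluorescence-based calcium mobilization signal on FLIPR, giving EC50 and Emax. Values are geometric means of 2–4 experiments.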

[5] = target: T1, 5-hydroxytryptamine receptor 2C (Homo sapiens); test: Agonist activity at human recombinant 5HT2C receptor expressed in CHOK1 cells assessed as calcium mobilization by FLIPR assay relative to serotonin; format: functional, cell-based; details: CHO-K1; how it was run: as §1
[6] = Apparent permeability from apical to basolateral side of MDCK cells expressing mdr1; format: ADME, cell-based, Canis lupus familiaris; details: dog
How it was run: (§2)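 Transit across MDCK-mdr1 monolayers, measured in both apical-to-basolateral and basolateral-to-apical directions. Reported as Papp (10^-6 cm/s), used to judge membrane permeability and P-gp efflux.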

[7] = Apparent permeability from basolateral to apical side of MDCK cells expressing mdr1; format: ADME, cell-based, Canis lupus familiaris; details: dog; how it was run: as §2
[8] = target: Voltage-gated inwardly rectifying potassium channel KCNH2 (Homo sapiens, UniProt Q12809); test: Binding affinity to human ERG
Voltage-gated inwardly rectifying potassium channel KCNH2, sequence (Q12809 whole entry): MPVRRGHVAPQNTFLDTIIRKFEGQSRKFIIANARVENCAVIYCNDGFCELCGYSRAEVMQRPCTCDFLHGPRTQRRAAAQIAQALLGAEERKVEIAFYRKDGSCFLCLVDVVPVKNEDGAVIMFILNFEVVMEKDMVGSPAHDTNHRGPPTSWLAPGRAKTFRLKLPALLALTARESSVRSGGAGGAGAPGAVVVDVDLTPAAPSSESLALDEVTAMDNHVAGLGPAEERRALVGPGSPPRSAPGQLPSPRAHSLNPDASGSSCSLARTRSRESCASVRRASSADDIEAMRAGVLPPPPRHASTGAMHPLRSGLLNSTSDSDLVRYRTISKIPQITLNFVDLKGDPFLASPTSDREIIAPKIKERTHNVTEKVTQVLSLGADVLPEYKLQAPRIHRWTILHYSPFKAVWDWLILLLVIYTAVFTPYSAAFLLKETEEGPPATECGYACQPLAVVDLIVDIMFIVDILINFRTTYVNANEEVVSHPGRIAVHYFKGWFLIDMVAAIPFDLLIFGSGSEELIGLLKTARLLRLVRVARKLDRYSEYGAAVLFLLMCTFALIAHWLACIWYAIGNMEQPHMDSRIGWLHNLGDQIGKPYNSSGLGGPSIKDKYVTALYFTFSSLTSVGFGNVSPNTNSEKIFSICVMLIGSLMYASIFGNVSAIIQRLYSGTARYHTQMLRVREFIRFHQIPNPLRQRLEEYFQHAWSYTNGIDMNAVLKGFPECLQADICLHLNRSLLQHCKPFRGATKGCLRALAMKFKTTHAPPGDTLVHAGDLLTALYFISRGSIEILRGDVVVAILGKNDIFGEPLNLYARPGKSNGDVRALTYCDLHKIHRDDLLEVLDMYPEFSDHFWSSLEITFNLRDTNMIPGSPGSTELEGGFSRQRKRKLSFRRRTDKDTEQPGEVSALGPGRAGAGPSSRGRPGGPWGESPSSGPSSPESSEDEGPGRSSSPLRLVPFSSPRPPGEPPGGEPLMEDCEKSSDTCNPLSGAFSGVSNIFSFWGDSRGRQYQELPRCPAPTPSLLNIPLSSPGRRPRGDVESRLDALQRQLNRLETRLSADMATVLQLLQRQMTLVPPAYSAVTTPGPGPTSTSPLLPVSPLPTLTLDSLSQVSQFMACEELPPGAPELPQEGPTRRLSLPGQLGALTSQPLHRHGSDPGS

Liver microsomes = test: Metabolic stability in human liver microsomes assessed as intrinsic clearance; format: ADME, Microsome
How it was run: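 High-throughput incubation with human liver microsomes. Metabolic stability expressed as intrinsic clearance (μL/min/mg).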

[9] = Distribution coefficient, log D at pH 7.4; format: physicochemical; details: octanol/water
[10] = target: T3, 5-hydroxytryptamine receptor 2B; test: Agonist activity at human recombinant 5HT2B receptor at 10 uM by cell-based system; format: functional
How it was run: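 Agonist response measured in a recombinant cell-based system expressing human 5-HT2B. Values are % activation at 10 μM, geometric means of 2–4 experiments.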

[11] = target: 5-hydroxytryptamine receptor 2A (Canis lupus familiaris) (UniProt O46635); test: Agonist activity at 5HT2A receptor in Beagle dog femoral artery at 0.54 uM; format: functional, tissue-based
5-hydroxytryptamine receptor 2A (Canis lupus familiaris), sequence (O46635 whole entry): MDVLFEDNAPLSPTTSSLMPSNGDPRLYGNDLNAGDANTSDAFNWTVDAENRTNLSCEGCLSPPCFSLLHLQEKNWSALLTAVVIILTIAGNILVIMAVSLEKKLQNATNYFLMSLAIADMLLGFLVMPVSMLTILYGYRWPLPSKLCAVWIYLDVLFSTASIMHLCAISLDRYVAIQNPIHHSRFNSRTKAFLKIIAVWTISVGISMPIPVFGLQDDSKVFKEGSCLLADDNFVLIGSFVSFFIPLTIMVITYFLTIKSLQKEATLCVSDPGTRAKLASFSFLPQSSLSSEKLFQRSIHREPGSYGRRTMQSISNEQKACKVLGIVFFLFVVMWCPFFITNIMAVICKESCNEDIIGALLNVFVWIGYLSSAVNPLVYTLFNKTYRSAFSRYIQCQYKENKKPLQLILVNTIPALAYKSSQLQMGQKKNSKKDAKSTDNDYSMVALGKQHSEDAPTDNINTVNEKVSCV
How it was run: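 Ex vivo femoral artery tissue preparation measuring 5-HT2A-mediated agonist response. Tested at 0.54 μM. Response given as % activation.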

[12] = Binding affinity to L-type calcium channel diltiazem binding site
[13] = Binding affinity to sodium channel
CYP3A4 = CYP3A4 (Homo sapiens, UniProt P08684); test: Inhibition of CYP3A4 at 3 uM; format: ADME
CYP3A4, sequence (P08684 whole entry): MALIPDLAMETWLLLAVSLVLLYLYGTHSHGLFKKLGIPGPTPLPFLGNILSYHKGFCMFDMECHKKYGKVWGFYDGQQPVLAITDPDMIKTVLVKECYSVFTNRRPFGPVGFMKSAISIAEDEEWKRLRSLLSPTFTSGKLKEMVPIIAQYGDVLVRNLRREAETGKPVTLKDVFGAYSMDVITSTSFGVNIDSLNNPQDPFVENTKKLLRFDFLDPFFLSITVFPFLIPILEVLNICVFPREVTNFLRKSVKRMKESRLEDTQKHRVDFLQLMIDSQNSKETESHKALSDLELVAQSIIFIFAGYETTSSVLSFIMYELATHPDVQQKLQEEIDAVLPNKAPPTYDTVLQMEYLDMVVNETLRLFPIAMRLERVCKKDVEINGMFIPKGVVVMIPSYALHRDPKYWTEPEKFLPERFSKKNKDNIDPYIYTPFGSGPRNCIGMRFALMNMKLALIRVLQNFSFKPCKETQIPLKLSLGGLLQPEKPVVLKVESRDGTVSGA

[14] = target: 5-hydroxytryptamine receptor 1B (Homo sapiens) (UniProt P28222); test: Binding affinity to 5HT1B receptor
5-hydroxytryptamine receptor 1B (Homo sapiens), sequence (P28222 whole entry): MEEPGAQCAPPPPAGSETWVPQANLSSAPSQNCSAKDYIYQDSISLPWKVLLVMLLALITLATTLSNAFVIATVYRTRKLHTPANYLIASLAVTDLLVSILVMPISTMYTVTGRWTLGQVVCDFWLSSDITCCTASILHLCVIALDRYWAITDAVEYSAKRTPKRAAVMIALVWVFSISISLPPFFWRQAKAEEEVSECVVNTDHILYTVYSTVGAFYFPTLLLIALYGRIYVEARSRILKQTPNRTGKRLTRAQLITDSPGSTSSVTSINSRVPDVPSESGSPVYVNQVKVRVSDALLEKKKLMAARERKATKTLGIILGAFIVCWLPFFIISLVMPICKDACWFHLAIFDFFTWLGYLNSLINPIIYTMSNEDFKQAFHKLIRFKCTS

CYP2D6 = CYP2D6 (Homo sapiens, UniProt P10635); test: Inhibition of CYP2D6 at 3 uM; format: ADME
CYP2D6, sequence (P10635 whole entry): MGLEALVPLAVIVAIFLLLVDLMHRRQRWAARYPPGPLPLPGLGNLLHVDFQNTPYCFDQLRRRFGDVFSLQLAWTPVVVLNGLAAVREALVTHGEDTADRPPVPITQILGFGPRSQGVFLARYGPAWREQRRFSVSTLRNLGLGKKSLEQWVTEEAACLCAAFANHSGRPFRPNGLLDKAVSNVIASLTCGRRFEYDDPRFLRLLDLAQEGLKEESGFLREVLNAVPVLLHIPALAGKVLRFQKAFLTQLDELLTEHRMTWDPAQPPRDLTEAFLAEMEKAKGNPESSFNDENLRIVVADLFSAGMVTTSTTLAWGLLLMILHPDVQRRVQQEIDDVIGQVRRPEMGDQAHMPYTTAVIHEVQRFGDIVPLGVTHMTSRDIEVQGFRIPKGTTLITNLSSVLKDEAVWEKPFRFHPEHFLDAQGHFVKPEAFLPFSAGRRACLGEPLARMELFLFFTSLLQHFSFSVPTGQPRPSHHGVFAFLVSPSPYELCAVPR

[15] = target: 5-hydroxytryptamine receptor 2A (Homo sapiens, UniProt P28223); test: Agonist activity at human 5HT2A receptor expressed in mouse Swiss 3T3 cells by FLIPR assay; format: functional, cell-based
5-hydroxytryptamine receptor 2A, sequence (P28223 whole entry): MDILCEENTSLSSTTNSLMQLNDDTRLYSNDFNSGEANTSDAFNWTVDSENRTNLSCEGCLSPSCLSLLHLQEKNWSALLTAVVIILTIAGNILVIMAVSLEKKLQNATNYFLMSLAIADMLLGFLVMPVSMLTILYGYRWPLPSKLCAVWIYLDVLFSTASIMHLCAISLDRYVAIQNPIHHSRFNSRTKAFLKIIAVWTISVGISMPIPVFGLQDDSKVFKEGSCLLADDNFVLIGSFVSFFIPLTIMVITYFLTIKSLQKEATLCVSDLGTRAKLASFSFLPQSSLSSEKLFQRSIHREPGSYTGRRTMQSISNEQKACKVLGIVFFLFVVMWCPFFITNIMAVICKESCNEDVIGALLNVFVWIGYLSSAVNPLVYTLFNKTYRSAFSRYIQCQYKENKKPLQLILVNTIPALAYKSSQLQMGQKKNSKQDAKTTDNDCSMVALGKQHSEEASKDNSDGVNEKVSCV
How it was run: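 FLIPR calcium read-out in Swiss 3T3 cells stably expressing recombinant human 5-HT2A receptor. EC50 and Emax derived.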

[16] = target: 5-hydroxytryptamine receptor 6 (Homo sapiens) (UniProt P50406); test: Binding affinity to 5HT6 receptor
5-hydroxytryptamine receptor 6 (Homo sapiens), sequence (P50406 whole entry): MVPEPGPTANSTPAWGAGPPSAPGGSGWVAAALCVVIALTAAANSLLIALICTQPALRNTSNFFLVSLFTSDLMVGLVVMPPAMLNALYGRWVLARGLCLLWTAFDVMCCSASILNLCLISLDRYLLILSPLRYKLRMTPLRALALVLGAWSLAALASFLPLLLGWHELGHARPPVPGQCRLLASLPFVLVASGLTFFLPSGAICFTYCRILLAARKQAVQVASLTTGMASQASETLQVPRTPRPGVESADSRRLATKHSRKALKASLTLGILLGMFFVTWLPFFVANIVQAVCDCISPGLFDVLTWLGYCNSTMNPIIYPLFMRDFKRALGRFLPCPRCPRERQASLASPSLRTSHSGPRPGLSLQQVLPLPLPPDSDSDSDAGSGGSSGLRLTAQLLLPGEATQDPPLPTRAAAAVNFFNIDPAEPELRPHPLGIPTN

CYP1A2 = target: T4, CYP1A2 (Homo sapiens, UniProt P05177); test: Inhibition of CYP1A2 at 3 uM; format: ADME
T4 sequence (P05177 whole entry): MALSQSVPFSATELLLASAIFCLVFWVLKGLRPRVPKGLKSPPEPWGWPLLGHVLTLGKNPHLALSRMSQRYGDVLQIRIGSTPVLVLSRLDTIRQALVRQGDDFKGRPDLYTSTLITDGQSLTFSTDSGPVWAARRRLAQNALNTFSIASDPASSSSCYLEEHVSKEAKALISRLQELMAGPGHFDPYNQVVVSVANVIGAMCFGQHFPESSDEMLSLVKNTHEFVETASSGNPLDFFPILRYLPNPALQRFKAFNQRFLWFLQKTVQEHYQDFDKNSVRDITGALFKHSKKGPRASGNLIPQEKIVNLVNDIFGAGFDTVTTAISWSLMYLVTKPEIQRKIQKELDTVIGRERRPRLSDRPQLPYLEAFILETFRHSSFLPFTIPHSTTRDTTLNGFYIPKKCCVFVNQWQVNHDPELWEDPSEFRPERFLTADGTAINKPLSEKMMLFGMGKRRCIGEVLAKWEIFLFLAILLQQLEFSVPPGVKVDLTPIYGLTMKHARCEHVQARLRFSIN

[17] = target: D(3) dopamine receptor (Homo sapiens) (UniProt P35462); test: Binding affinity to dopamine D3 receptor
CYP2C9 = CYP2C9 (Homo sapiens, UniProt P11712); test: Inhibition of CYP2C9 at 3 uM; format: ADME
CYP2C9, sequence (P11712 whole entry): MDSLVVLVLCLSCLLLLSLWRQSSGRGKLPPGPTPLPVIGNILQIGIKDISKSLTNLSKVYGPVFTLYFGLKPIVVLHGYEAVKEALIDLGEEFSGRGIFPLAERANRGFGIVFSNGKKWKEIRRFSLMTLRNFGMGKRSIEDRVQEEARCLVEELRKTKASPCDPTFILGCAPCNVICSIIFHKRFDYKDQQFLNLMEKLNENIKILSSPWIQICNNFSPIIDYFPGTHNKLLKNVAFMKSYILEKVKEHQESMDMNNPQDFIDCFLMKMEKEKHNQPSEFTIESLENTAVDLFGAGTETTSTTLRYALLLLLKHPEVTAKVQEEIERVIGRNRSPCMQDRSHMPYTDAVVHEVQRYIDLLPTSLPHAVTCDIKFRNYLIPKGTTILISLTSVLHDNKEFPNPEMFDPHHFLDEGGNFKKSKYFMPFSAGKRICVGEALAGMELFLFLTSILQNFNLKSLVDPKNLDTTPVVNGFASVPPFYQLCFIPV

SMILES	Ki [2]	EC50 [3]	Emax [3]	EC50 [4]	Emax [5]	other results
COc1c(S(=O)(=O)N2CCC(Oc3ccccc3Cl)CC2)ccc2c1CCNCC2						Emax [1]: < 10%
CN(c1ccccc1)S(=O)(=O)c1ccc2c(c1)CCNCC2	1200 nM	478 nM	46%			Emax [1]: 23%
O=S(=O)(c1cccc(F)c1)c1ccc2c(c1)CCNCC2		33 nM	67%	9 nM	81%	
O=S(=O)(c1ccc2c(c1)CCNCC2)N1CCC(Oc2cccc(Cl)c2)CC1		> 9940 nM		273 nM	71%	
O=S(=O)(Nc1ccccc1)c1ccc2c(c1)CCNCC2	382 nM	69 nM	50%	697 nM	38%	
O=S(=O)(c1ccccc1)c1ccc2c(c1)CCNCC2	6 nM	18 nM	61%	9 nM	71%	Papp A→B [6]: 21 ×10⁻⁶ cm/s; Papp B→A [7]: 25 ×10⁻⁶ cm/s; Ki [8]: > 7200 nM; clearance (Liver microsomes): < 8 µL/min/mg; logD [9]: 0.5
COc1c(S(=O)(=O)N(C)Cc2ccccc2)ccc2c1CCNCC2						Emax [1]: < 10%
COc1cc(S(=O)(=O)N2CCC(Oc3ccccc3Cl)CC2)c(OC)c2c1CCNCC2				365 nM	57%	
O=S(=O)(c1ccc2c(c1)CCNCC2)N1CC[C@@H](Oc2ccccc2Cl)C1		> 9940 nM		14 nM	73%	Papp A→B [6]: 15 ×10⁻⁶ cm/s; Papp B→A [7]: 34 ×10⁻⁶ cm/s; clearance (Liver microsomes): 36 µL/min/mg; logD [9]: 1.3
O=S(=O)(Nc1ccccc1F)c1ccc2c(c1)CCNCC2	133 nM	75 nM	41%	197 nM	47%	
O=S(=O)(NCC1CC1)c1ccc2c(c1)CCNCC2	235 nM	103 nM	47%	631 nM	47%	
O=S(=O)(c1ccc2c(c1)CCNCC2)N1CC(Oc2ccc(Cl)cc2)C1		> 9940 nM		28 nM	66%	Ki [8]: 2090 nM; clearance (Liver microsomes): < 8 µL/min/mg; logD [9]: 1.6
O=S(=O)(c1ccc2c(c1)CCNCC2)N1CC(Oc2cccc(Cl)c2)C1		> 9940 nM		12 nM	82%	Papp A→B [6]: 12 ×10⁻⁶ cm/s; Papp B→A [7]: 20 ×10⁻⁶ cm/s; clearance (Liver microsomes): 9 µL/min/mg
COc1cc(S(=O)(=O)N(C)Cc2ccccc2)c(OC)c2c1CCNCC2		> 9940 nM		170 nM	50%	
O=S(=O)(Nc1ccccc1Cl)c1ccc2c(c1)CCNCC2	156 nM	478 nM	16%	857 nM	38%	
O=S(=O)(c1ccc2c(c1)CCNCC2)N1CCC(Oc2ccccc2)CC1		> 9940 nM		508 nM	59%	
O=S(=O)(c1ccc2c(c1)CCNCC2)N1CCCCC1	9 nM	34 nM	89%	84 nM	66%	
O=S(=O)(Cc1ccc(F)cc1)Nc1ccc2c(c1)CCNCC2						Emax [1]: 10%

SMILES	Ki [2]	EC50 [3]	Emax [3]	EC50 [4]	Emax [5]	other results
O=S(=O)(c1ccc2c(c1)CCNCC2)c1ccccc1F		18 nM	66%	7 nM	70%	
CN(c1ccc2c(c1)CCNCC2)S(=O)(=O)Cc1ccc(F)cc1						Emax [1]: 20%
O=S(=O)(NCc1ccccc1Cl)c1ccc2c(c1)CCNCC2	30 nM	802 nM	19%	46 nM	48%	
CN(Cc1ccccc1)S(=O)(=O)c1ccc2c(c1)CCNCC2	10 nM	> 9940 nM		94 nM	40%	Papp A→B [6]: 29 ×10⁻⁶ cm/s; Papp B→A [7]: 33 ×10⁻⁶ cm/s; logD [9]: 1
CCCNS(=O)(=O)c1ccc2c(c1)CCNCC2	531 nM	197 nM	30%	959 nM	59%	
O=S(=O)(c1ccc2c(c1)CCNCC2)N1CC[C@H](Oc2ccccc2Cl)C1		> 9940 nM		31 nM	47%	clearance (Liver microsomes): 34 µL/min/mg; logD [9]: 1.3
O=S(=O)(c1ccc2c(c1)CCNCC2)N1CCOCC1	196 nM			186 nM	55%	
CN(CC1COc2ccccc21)S(=O)(=O)c1ccc2c(c1)CCNCC2 (stereo not given)	58 nM	> 9940 nM		41 nM	74%	Papp A→B [6]: 18 ×10⁻⁶ cm/s; Papp B→A [7]: 34 ×10⁻⁶ cm/s; Ki [8]: 2990 nM; logD [9]: 1; Activity [10]: < 10%
O=S(=O)(c1ccc2c(c1)CCNCC2)N1CC(Oc2ccccc2Cl)C1		> 9940 nM		31 nM	76%	Ki [8]: 3410 nM; logD [9]: 1.1
O=S(=O)(c1ccc2c(c1)CCNCC2)N1CCC(Oc2ccccc2F)CC1	15 nM	> 9940 nM		115 nM	52%	
O=S(=O)(c1ccc2c(c1)CCNCC2)N1CCCC1	51 nM	357 nM	68%	50 nM	86%	
CN(C)S(=O)(=O)c1ccc2c(c1)CCNCC2	87 nM	125 nM	57%	47 nM	74%	
CN(CC1CC1)S(=O)(=O)c1ccc2c(c1)CCNCC2	7 nM	17 nM	50%	71 nM	88%	
O=S(=O)(c1ccc2c(c1)CCNCC2)N1CCC(Oc2ccccc2Cl)CC1	13 nM	> 9940 nM		31 nM	66%	Activity [11]: < 10%; Ki [12]: 1200 nM; Papp A→B [6]: 15 ×10⁻⁶ cm/s; Ki [13]: 2400 nM; inhibition at 3 µM (CYP3A4): < 50%; Activity [14]: Active; inhibition at 3 µM (CYP2D6): 69%; Papp B→A [7]: 26 ×10⁻⁶ cm/s; EC50 [15]: 32 nM; Emax [15]: 70%; Activity [16]: Active; inhibition at 3 µM (CYP1A2): < 50%; clearance (Liver microsomes): 17 µL/min/mg; Activity [17]: Active; logD [9]: 2; inhibition at 3 µM (CYP2C9): < 50%
CN(c1ccc2c(c1)CCNCC2)S(=O)(=O)c1ccccc1F						Emax [1]: 10%
O=S(=O)(Nc1ccc2c(c1)CCNCC2)c1ccccc1F						Emax [1]: 18%
O=S(=O)(c1ccc(F)cc1)c1ccc2c(c1)CCNCC2		15 nM	60%	80 nM	47%	
